In brackets after ≈: the same amount, converted by molar mass.
Assays:
Staphylococcus aureus [1] = experiment: Antibacterial activity against methicillin-resistant Staphylococcus aureus NRS119 after 20 hrs by broth microdilution assay; format: functional; details: NRS119, 20 h
Summary of the method: (§1)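 Broth microdilution per CLSI in cation-adjusted Mueller Hinton broth. Compounds serially diluted, in triplicate. Incubation at 37 °C for at least 20 hours. MIC taken as the lowest concentration with no visible bacterial growth.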

Staphylococcus aureus [2] = experiment: Potency index, ratio of vancomycin MIC to compound MIC for antibacterial activity against vancomycin-resistant Staphylococcus aureus VRS11a; format: functional
Staphylococcus aureus [3] = experiment: Bactericidal activity against methicillin-resistant Staphylococcus aureus NRS107 up to 18 hrs by broth microdilution assay; format: functional; details: NRS107, 18 h, read-out: MBC99.9
Staphylococcus aureus [4] = experiment: Bactericidal activity against methicillin resistant Staphylococcus aureus NRS123 (USA400) up to 18 hrs by broth microdilution assay; format: functional; details: read-out: MBC99.9
Staphylococcus aureus [5] = experiment: Ratio of MBC to MIC for vancomycin-resistant Staphylococcus aureus VRS10; format: functional
Summary of the method: (§2)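 MBC/MIC ratio. […] MBC by plating no-growth wells onto tryptic soy agar at 37 °C for at least 18 h; taken as the concentration giving 99.9% growth inhibition.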

Staphylococcus aureus [6] = experiment: Antibacterial activity against methicillin-resistant Staphylococcus aureus USA300 after 20 hrs by broth microdilution assay; format: functional; details: USA300, 20 h; summary of the method: as §1
Staphylococcus aureus [7] = experiment: Ratio of MBC to MIC for methicillin-resistant Staphylococcus aureus NRS107; format: functional; summary of the method: as §2
Staphylococcus aureus [8] = experiment: Potency index, ratio of vancomycin MIC to compound MIC for antibacterial activity against vancomycin-resistant Staphylococcus aureus VRS10; format: functional
Staphylococcus aureus [9] = experiment: Bactericidal activity against methicillin-resistant Staphylococcus aureus USA300 up to 18 hrs by broth microdilution assay; format: functional; details: USA300, 18 h, read-out: MBC99.9
Staphylococcus aureus [10] = experiment: Ratio of MBC to MIC for methicillin-resistant Staphylococcus aureus NRS119; format: functional; summary of the method: as §2
Staphylococcus aureus [11] = experiment: Ratio of MBC to MIC for vancomycin-resistant Staphylococcus aureus VRS11a; format: functional; summary of the method: as §2
Staphylococcus aureus [12] = experiment: Ratio of MBC to MIC for methicillin-resistant Staphylococcus aureus USA300; format: functional; summary of the method: as §2
Staphylococcus aureus [13] = experiment: Antibacterial activity against vancomycin-resistant Staphylococcus aureus VRS10 after 20 hrs by broth microdilution assay; format: functional; details: VRS10, 20 h; summary of the method: as §1
Staphylococcus aureus [14] = experiment: Bactericidal activity against methicillin resistant vancomycin-resistant Staphylococcus aureus VRS12 up to 18 hrs by broth microdilution assay; format: functional; details: VRS12, 18 h, read-out: MBC99.9
Summary of the method: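 MBC set up from the MIC plates. Aliquots from wells with no growth spotted onto tryptic soy agar and incubated at 37 °C for at least 18 hours. MBC taken as the lowest concentration giving 99.9% inhibition of bacterial growth.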

Staphylococcus aureus [15] = experiment: Potency index, ratio of vancomycin MIC to compound MIC for antibacterial activity against vancomycin-resistant Staphylococcus aureus VRS12; format: functional
Staphylococcus aureus [16] = experiment: Antibacterial activity against vancomycin-resistant Staphylococcus aureus VRS11a after 20 hrs by broth microdilution assay; format: functional; summary of the method: as §1
Staphylococcus aureus [17] = experiment: Ratio of MBC to MIC for methicillin-resistant Staphylococcus aureus NRS123 (USA400); format: functional; summary of the method: as §2
Staphylococcus aureus [18] = experiment: Antibacterial activity against vancomycin-resistant Staphylococcus aureus VRS12 after 20 hrs by broth microdilution assay; format: functional; details: VRS12, 20 h; summary of the method: as §1
Staphylococcus aureus [19] = experiment: Antibacterial activity against methicillin-resistant Staphylococcus aureus NRS107 after 20 hrs by broth microdilution assay; format: functional; details: NRS107, 20 h; summary of the method: as §1
Staphylococcus aureus [20] = experiment: Ratio of MBC to MIC for vancomycin-resistant Staphylococcus aureus VRS12; format: functional; summary of the method: as §2
Staphylococcus aureus [21] = experiment: Bactericidal activity against methicillin resistant vancomycin-resistant Staphylococcus aureus VRS10 up to 18 hrs by broth microdilution assay; format: functional; details: VRS10, 18 h, read-out: MBC99.9
Staphylococcus aureus [22] = experiment: Bactericidal activity against methicillin-resistant Staphylococcus aureus NRS119 up to 18 hrs by broth microdilution assay; format: functional; details: NRS119, 18 h, read-out: MBC99.9
Staphylococcus aureus [23] = experiment: Bactericidal activity against methicillin resistant vancomycin-resistant Staphylococcus aureus VRS11a up to 18 hrs by broth microdilution assay; format: functional; details: read-out: MBC99.9
Staphylococcus aureus [24] = experiment: Antibacterial activity against methicillin-resistant Staphylococcus aureus NRS123 (USA400) after 20 hrs by broth microdilution assay; format: functional; summary of the method: as §1
HRT-18 cell line = experiment: Cytotoxicity against human HRT18 cells assessed as reduction in cell viability up to 32 ug/ml after 2 hrs by MTS assay; format: cell-based; details: hrt-18, 2 h
[25] = Selectivity index, ratio of toxic concentration for human HRT18 cells to MIC for methicillin-resistant Staphylococcus aureus; format: toxicity; details: read-out: Selectivity Index
Staphylococcus aureus [26] = experiment: Inhibition of UPPS/UPPP in vancomycin-resistant Staphylococcus aureus VRS10 assessed as potentiation of vancomycin-induced antibacterial activity by measuring fold reduction in vancomycin MIC at 0.5 times MIC preincubated for 30 mins followed by vancomycin addition measured after 20 to 22 hrs by broth microdilution assay relative to control
Summary of the method: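 VRS10 suspension pre-exposed to compound at ½ × MIC for 30 min at room temperature. […] Incubation at 37 °C for 20–22 h before the MIC was read; untreated bacteria served as control.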

SMILES | MIC (Staphylococcus aureus [1]) [µg/mL] | Ratio (Staphylococcus aureus [2]) | MBC (Staphylococcus aureus [3]) [µg/mL] | MBC (Staphylococcus aureus [4]) [µg/mL] | Ratio (Staphylococcus aureus [5]) | MIC (Staphylococcus aureus [6]) [µg/mL] | Ratio (Staphylococcus aureus [7]) | Ratio (Staphylococcus aureus [8]) | MBC (Staphylococcus aureus [9]) [µg/mL] | Ratio (Staphylococcus aureus [10]) | Ratio (Staphylococcus aureus [11]) | Ratio (Staphylococcus aureus [12]) | MIC (Staphylococcus aureus [13]) [µg/mL] | MBC (Staphylococcus aureus [14]) [µg/mL] | Ratio (Staphylococcus aureus [15]) | MIC (Staphylococcus aureus [16]) [µg/mL] | MIC (Staphylococcus aureus [18]) [µg/mL] | MIC (Staphylococcus aureus [19]) [µg/mL] | Ratio (Staphylococcus aureus [20]) | MBC (Staphylococcus aureus [21]) [µg/mL] | other results
C/C(=N\NC1=NCCN1)c1sc(-c2ccc(C#CC3CCCC3)cc2)nc1C | 32 (≈ 81.7 µM) | >100 | 32 (≈ 81.7 µM) | 32 (≈ 81.7 µM) | <=3 | 4 (≈ 10.2 µM) | <=3 | >100 | 16 (≈ 40.9 µM) | <=3 | <=3 | <=3 | 4 (≈ 10.2 µM) | 16 (≈ 40.9 µM) | >100 | 8 (≈ 20.4 µM) | 16 (≈ 40.9 µM) | 16 (≈ 40.9 µM) | <=3 | 8 (≈ 20.4 µM) | Ratio (Staphylococcus aureus [17]): <=3; MBC (Staphylococcus aureus [22]): 32 µg/mL (≈ 81.7 µM); MBC (Staphylococcus aureus [23]): 8 µg/mL (≈ 20.4 µM); MIC (Staphylococcus aureus [24]): 16 µg/mL (≈ 40.9 µM)
C/C(=N\NC(=N)N)c1sc(-c2ccc(C#Cc3ccccc3)cc2)nc1C | 1 (≈ 2.68 µM) | >100 | 2 (≈ 5.35 µM) | 4 (≈ 10.7 µM) | <=3 | 1 (≈ 2.68 µM) | <=3 | >100 | 1 (≈ 2.68 µM) | <=3 | <=3 | <=3 | 1 (≈ 2.68 µM) | 2 (≈ 5.35 µM) | 8 | 1 (≈ 2.68 µM) | 2 (≈ 5.35 µM) | 2 (≈ 5.35 µM) | <=3 | 2 (≈ 5.35 µM) | Activity (HRT-18 cell line): Non-Toxic; Ratio (Staphylococcus aureus [17]; read-out: Ratio): 4; selectivity ratio [25]: 7 to 31; fold change (FC) (Staphylococcus aureus [26]): 512; MBC (Staphylococcus aureus [22]): 2 µg/mL (≈ 5.35 µM); MBC (Staphylococcus aureus [23]): 2 µg/mL (≈ 5.35 µM); MIC (Staphylococcus aureus [24]): 1 µg/mL (≈ 2.68 µM)
C/C(=N\NC1=NCCN1)c1sc(-c2ccc(C#CC(C)(C)N)cc2)nc1C | – | – | – | – | – | > 64 | – | – | > 64 | – | – | <=3 | – | – | – | – | – | – | – | – | –
C/C(=N\NC(=N)N)c1sc(-c2ccc(C#CC(C)(C)N)cc2)nc1C | – | – | – | – | – | 64 (≈ 181 µM) | – | – | 64 (≈ 181 µM) | – | – | <=3 | – | – | – | – | – | – | – | – | –
CCCCCC#Cc1ccc(-c2nc(C)c(/C(C)=N/NC3=NCCN3)s2)cc1 | 16 (≈ 40.7 µM) | >100 | 32 (≈ 81.3 µM) | 32 (≈ 81.3 µM) | <=3 | 4 (≈ 10.2 µM) | <=3 | >100 | 8 (≈ 20.3 µM) | <=3 | <=3 | <=3 | 8 (≈ 20.3 µM) | 32 (≈ 81.3 µM) | >100 | 8 (≈ 20.3 µM) | 16 (≈ 40.7 µM) | 16 (≈ 40.7 µM) | <=3 | 64 (≈ 163 µM) | Ratio (Staphylococcus aureus [17]): <=3; MBC (Staphylococcus aureus [22]): 32 µg/mL (≈ 81.3 µM); MBC (Staphylococcus aureus [23]): 16 µg/mL (≈ 40.7 µM); MIC (Staphylococcus aureus [24]): 16 µg/mL (≈ 40.7 µM)
C/C(=N\NC1=NCCN1)c1sc(-c2ccc(C#CC(C)(C)C)cc2)nc1C | 2 (≈ 5.27 µM) | >100 | 4 (≈ 10.5 µM) | 16 (≈ 42.2 µM) | <=3 | 2 (≈ 5.27 µM) | <=3 | >100 | 4 (≈ 10.5 µM) | <=3 | <=3 | <=3 | 4 (≈ 10.5 µM) | 8 (≈ 21.1 µM) | 4 | 4 (≈ 10.5 µM) | 4 (≈ 10.5 µM) | 2 (≈ 5.27 µM) | <=3 | 4 (≈ 10.5 µM) | Activity (HRT-18 cell line): Non-Toxic; Ratio (Staphylococcus aureus [17]; read-out: Ratio): 4; selectivity ratio [25]: 7 to 31; MBC (Staphylococcus aureus [22]): 2 µg/mL (≈ 5.27 µM); MBC (Staphylococcus aureus [23]): 4 µg/mL (≈ 10.5 µM); MIC (Staphylococcus aureus [24]): 4 µg/mL (≈ 10.5 µM)
CCCCCCC#Cc1ccc(-c2nc(C)c(/C(C)=N/NC3=NCCN3)s2)cc1 | – | – | – | – | – | 8 (≈ 19.6 µM) | – | – | 16 (≈ 39.3 µM) | – | – | <=3 | – | – | – | – | – | – | – | – | –
